In ChEMBL document CHEMBL1177643, “Synthesis, DNA-binding ability and anticancer activity of benzothiazole/benzoxazole-pyrrolo[2,1-c][1,4]benzodiazepine conjugates” (Bioorg Med Chem, 2010):

How the values were obtained:
[1] = system: A-375; assay: Cell cycle arrest in human A375 cells assessed as accumulation at G0 phase at 2 uM after 24 hrs using propidium iodide staining by flow cytometry; assay type: functional
Method in brief: (§1)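 A375 cells (5×10^5) grown 24 h, then exposed to compound 24 h (DMSO control). Trypsin–EDTA harvest, fixed in ice-cold 70% ethanol at 4 °C 30 min, RNase A 37 °C 30 min, propidium iodide staining. DNA content measured by flow cytometry on 20,000 events, gated as sub-G1/G0, G1, S and G2/M.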

[2] = system: A-375; assay: Cell cycle arrest in human A375 cells assessed as accumulation at G1 phase at 2 uM after 24 hrs using propidium iodide staining by flow cytometry; assay type: functional; method in brief: as §1
[3] = system: A-375; assay: Cell cycle arrest in human A375 cells assessed as accumulation at G0 phase at 1 uM after 24 hrs using propidium iodide staining by flow cytometry; assay type: functional; method in brief: as §1
[4] = system: A-375; assay: Cell cycle arrest in human A375 cells assessed as accumulation at G1 phase at 0.5 uM after 24 hrs using propidium iodide staining by flow cytometry; assay type: functional; method in brief: as §1
[5] = system: A-375; assay: Cell cycle arrest in human A375 cells assessed as accumulation at G0/G1 phase at 2 uM after 24 hrs using propidium iodide staining by flow cytometry; assay type: functional; method in brief: as §1
[6] = system: A-375; assay: Cell cycle arrest in human A375 cells assessed as accumulation at sub-G0 phase at 2 uM after 24 hrs using propidium iodide staining by flow cytometry; assay type: functional; method in brief: as §1
[7] = system: A-375; assay: Cell cycle arrest in human A375 cells assessed as accumulation at sub-G0 phase at 1 uM after 24 hrs using propidium iodide staining by flow cytometry; assay type: functional; method in brief: as §1
[8] = system: A-375; assay: Cell cycle arrest in human A375 cells assessed as accumulation at G1 phase at 1 uM after 24 hrs using propidium iodide staining by flow cytometry; assay type: functional; method in brief: as §1
[9] = system: Calf thymus DNA; assay: Binding affinity to calf thymus duplex-form DNA assessed as cleavage of pBR322 after 16 hrs by restriction endonuclease digestion assay in presence of BamHI; assay type: nucleic-acid assay; details: Bos taurus
Method in brief: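 pBR322 DNA (500 ng) preincubated with compound (5–30 μM) 16 h at 37 °C, then digested with BamHI (20 U) 1 h at 37 °C. Products run on 1% agarose in Tris–acetate EDTA, 80 V, 2 h. Read-out was ethidium bromide staining under UV, with an undigested and a fully digested control.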

[10] = system: A-375; assay: Cell cycle arrest in human A375 cells assessed as accumulation at G0 phase at 0.5 uM after 24 hrs using propidium iodide staining by flow cytometry; assay type: functional; method in brief: as §1
[11] = system: A-375; assay: Cell cycle arrest in human A375 cells assessed as accumulation at G2/M phase at 2 uM after 24 hrs using propidium iodide staining by flow cytometry; assay type: functional; method in brief: as §1
[12] = system: A-375; assay: Cell cycle arrest in human A375 cells assessed as accumulation at G2/M phase at 0.5 uM after 24 hrs using propidium iodide staining by flow cytometry; assay type: functional; method in brief: as §1
[13] = system: A-375; assay: Cell cycle arrest in human A375 cells assessed as accumulation at S phase at 2 uM after 24 hrs using propidium iodide staining by flow cytometry; assay type: functional; method in brief: as §1
[14] = system: A-375; assay: Cell cycle arrest in human A375 cells assessed as accumulation at S phase at 1 uM after 24 hrs using propidium iodide staining by flow cytometry; assay type: functional; method in brief: as §1
[15] = system: A-375; assay: Cell cycle arrest in human A375 cells assessed as accumulation at G0/G1 phase at 1 uM after 24 hrs using propidium iodide staining by flow cytometry; assay type: functional; method in brief: as §1
[16] = system: A-375; assay: Cell cycle arrest in human A375 cells assessed as accumulation at S phase at 0.5 uM after 24 hrs using propidium iodide staining by flow cytometry; assay type: functional; method in brief: as §1
[17] = system: A-375; assay: Cell cycle arrest in human A375 cells assessed as accumulation at G0/G1 phase at 0.5 uM after 24 hrs using propidium iodide staining by flow cytometry; assay type: functional; method in brief: as §1
[18] = system: A-375; assay: Cell cycle arrest in human A375 cells assessed as accumulation at G2/M phase at 1 uM after 24 hrs using propidium iodide staining by flow cytometry; assay type: functional; method in brief: as §1
[19] = system: A-375; assay: Cell cycle arrest in human A375 cells assessed as accumulation at sub-G0 phase at 0.5 uM after 24 hrs using propidium iodide staining by flow cytometry; assay type: functional; method in brief: as §1

COc1cc2c(cc1O)N=C[C@@H]1CCCN1C2=O
Activity [1]: 10.7%
Activity [2]: 67.23%
Activity [3]: 14.41%
Activity [4]: 79.42%
Activity [5]: 77.93%
Activity [6]: 26.75%
Activity [7]: 14.41%
Activity [8]: 74.22%
Activity [9]: Dose-dependent effect
Activity [10]: 3.73%
Activity [11]: 8.53%
Activity [12]: 6.45%
Activity [13]: 13.54%
Activity [14]: 5.03%
Activity [15]: 88.63%
Activity [16]: 79.42%
Activity [17]: 83.15%
Activity [18]: 6.34%
Activity [19]: 2.23%
